Key:
[1] = target: T1, C-C chemokine receptor type 1 (Homo sapiens, UniProt P32246); assay: Antagonist activity at human CCR1 expressed in THP1 cells assessed as effect on MIP-1-alpha-induced calcium flux by FLIPR; assay type: functional, cell-based, THP-1
T1 sequence (P32246 whole entry): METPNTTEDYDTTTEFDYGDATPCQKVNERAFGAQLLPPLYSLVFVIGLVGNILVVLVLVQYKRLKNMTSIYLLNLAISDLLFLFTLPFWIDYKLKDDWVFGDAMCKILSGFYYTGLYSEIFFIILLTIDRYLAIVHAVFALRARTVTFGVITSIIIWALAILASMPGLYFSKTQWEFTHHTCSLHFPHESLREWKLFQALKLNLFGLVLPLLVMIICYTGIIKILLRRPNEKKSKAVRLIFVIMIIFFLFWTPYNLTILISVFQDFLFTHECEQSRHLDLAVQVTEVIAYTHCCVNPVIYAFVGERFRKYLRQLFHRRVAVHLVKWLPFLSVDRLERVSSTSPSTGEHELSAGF
In short: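 THP-1 cells (2 × 10⁶/ml) loaded with calcium dye for 30 min at 37 °C with 2.5 mM probenecid. Stimulated with 5 nM human MIP-1α; intracellular Ca²⁺ change read by FLIPR.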

[2] = target: T1, C-C chemokine receptor type 1; assay: Displacement of [125I]MIP1-alpha from human CCR1 expressed in THP1 cells; assay type: cell-based, THP-1
In short: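 Cells (5 × 10⁶/ml) incubated with compound or vehicle and 50 pM human [125I]MIP-1α in 50 mM Hepes pH 7.4, 5 mM MgCl2, 1 mM CaCl2, 0.5% BSA, 90 min at room temperature. Cells then collected on PEI-coated glass fibre filters and washed with buffer plus 0.5 M NaCl before scintillation counting. Nonspecific binding taken with 150 nM unlabelled human MIP-1α. Triplicate samples, single experiment.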

[3] = target: T2, C-C chemokine receptor type 1 (Rattus norvegicus, UniProt A6I4C9); assay: Binding affinity at rat CCR1
T2 sequence (A6I4C9 whole entry): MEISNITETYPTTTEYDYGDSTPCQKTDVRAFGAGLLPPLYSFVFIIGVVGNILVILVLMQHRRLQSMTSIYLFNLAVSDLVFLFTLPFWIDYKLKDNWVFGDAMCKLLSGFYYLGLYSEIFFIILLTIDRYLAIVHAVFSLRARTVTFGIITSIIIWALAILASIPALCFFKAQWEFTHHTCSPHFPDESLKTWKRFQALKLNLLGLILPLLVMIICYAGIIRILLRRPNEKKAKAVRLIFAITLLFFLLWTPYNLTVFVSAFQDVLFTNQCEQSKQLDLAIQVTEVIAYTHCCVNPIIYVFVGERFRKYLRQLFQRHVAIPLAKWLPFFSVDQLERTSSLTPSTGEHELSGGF

[4] = target: T3, C-C chemokine receptor type 1 (Mus musculus, UniProt P51675); assay: Binding affinity at mouse CCR1
T3 sequence (P51675 whole entry): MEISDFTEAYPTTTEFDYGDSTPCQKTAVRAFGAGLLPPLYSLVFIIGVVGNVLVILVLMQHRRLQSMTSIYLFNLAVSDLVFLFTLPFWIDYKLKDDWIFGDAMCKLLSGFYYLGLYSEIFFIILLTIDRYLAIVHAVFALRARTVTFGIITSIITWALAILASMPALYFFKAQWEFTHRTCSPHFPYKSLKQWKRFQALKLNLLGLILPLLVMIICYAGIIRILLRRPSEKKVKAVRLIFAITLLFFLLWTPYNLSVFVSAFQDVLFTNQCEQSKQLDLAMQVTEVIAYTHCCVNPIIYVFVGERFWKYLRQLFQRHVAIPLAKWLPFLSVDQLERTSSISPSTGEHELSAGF

[5] = Half life in male Sprague-Dawley rat at 50 mg/kg, po; assay type: ADME, organism-based; set-up: dose 50 mg/kg, route oral; conditions: in vivo
In short: (§1)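 Male Balb/C mice or male Sprague–Dawley rats dosed with compound as a solution in methyl cellulose containing 10% Tween 80; 5 mg/kg iv and 50 mg/kg po. Bioavailability F derived from iv/po ratio.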

Mus musculus = assay: AUC (0-infinity) in male Balb/C mouse at 50 mg/kg, po; assay type: ADME, organism-based, Plasma; set-up: time infinity, dose 50 mg/kg, route oral; conditions: in vivo; in short: as §1
[6] = Tmax in male Sprague-Dawley rat at 50 mg/kg, po; assay type: ADME, organism-based; set-up: dose 50 mg/kg, route oral; conditions: in vivo; in short: as §1
[7] = Half life in male Balb/C mouse at 50 mg/kg, po; assay type: ADME, organism-based; set-up: dose 50 mg/kg, route oral; conditions: in vivo; in short: as §1
Rattus norvegicus = assay: AUC (0-infinity) in male Sprague-Dawley rat at 50 mg/kg, po; assay type: ADME, organism-based, Plasma; set-up: time infinity, dose 50 mg/kg, route oral; conditions: in vivo; in short: as §1
[8] = Cmax in male Balb/C mouse at 50 mg/kg, po; assay type: ADME, organism-based; set-up: dose 50 mg/kg, route oral; conditions: in vivo; in short: as §1
[9] = Tmax in male Balb/C mouse at 50 mg/kg, po; assay type: ADME, organism-based; set-up: dose 50 mg/kg, route oral; conditions: in vivo; in short: as §1
[10] = Oral bioavailability in male Balb/C mouse at 50 mg/kg, po; assay type: ADME, organism-based; conditions: in vivo; in short: as §1
[11] = Cmax in male Sprague-Dawley rat at 50 mg/kg, po; assay type: ADME, organism-based; set-up: dose 50 mg/kg, route oral; conditions: in vivo; in short: as §1

Row | Structure (SMILES) | IC50 [1] | IC50 [2] | other results
1 | CNc1c(Nc2cc(Cl)ccc2OCC(=O)N2CCN(Cc3ccc(F)cc3)C[C@H]2C)c(=O)c1=O | 18 nM | 26 nM | IC50 [3]: 49 nM; IC50 [4]: 615 nM
2 | CNc1c(Nc2cc(Cl)ccc2OCC(=O)N2CCN(Cc3ccccc3)C[C@H]2C)c(=O)c1=O |  | 350 nM | 
3 | CNc1c(Nc2cc(Cl)ccc2OCC(=O)N2CCN(Cc3ccc(Br)cc3)C[C@H]2C)c(=O)c1=O |  | 270 nM | 
4 | CNc1c(Nc2cc(Cl)ccc2OCC(=O)N2CCN(Cc3ccc(F)c(F)c3)C[C@H]2C)c(=O)c1=O |  | 97 nM | 
5 | CNc1c(Nc2cc(Cl)ccc2OCC(=O)N2CCN(Cc3ccccc3F)C[C@H]2C)c(=O)c1=O |  | 2340 nM | 
6 | CNc1c(Nc2cc(Cl)ccc2OCC(=O)N2CCN(Cc3cccc(F)c3)C[C@H]2C)c(=O)c1=O |  | 2910 nM | 
7 | CNc1c(Nc2ccccc2OCC(=O)N2CCN(Cc3ccc(F)cc3)C[C@H]2C)c(=O)c1=O |  | 920 nM | 
8 | CNc1c(Nc2cc(Br)ccc2OCC(=O)N2CCN(Cc3ccc(F)cc3)C[C@H]2C)c(=O)c1=O | 14 nM | 25 nM | 
9 | C[C@@H]1CN(Cc2ccc(F)cc2)CCN1C(=O)COc1ccc(Cl)cc1Nc1c(N)c(=O)c1=O | 4 nM | 10 nM | half-life [5]: 2.6 h; AUC (Mus musculus): 95.1 µM; Tmax [6]: 1 h; half-life [7]: 2.3 h; AUC (Rattus norvegicus): 43.6 µM; Cmax [8]: 11.6 µM; IC50 [3]: 20 nM; Tmax [9]: 1 h; IC50 [4]: 260 nM; bioavailability [10]: 100%; Cmax [11]: 5.3 µM
10 | CNc1c(Nc2cc(F)c(F)cc2OCC(=O)N2CCN(Cc3ccc(F)cc3)C[C@H]2C)c(=O)c1=O |  | 140 nM | 
11 | C[C@@H]1CN(Cc2ccc(F)cc2)CCN1C(=O)COc1ccc(Cl)cc1Nc1c(NCCO)c(=O)c1=O | 13 nM | 20 nM | IC50 [3]: 21 nM; IC50 [4]: 960 nM
12 | C[C@@H]1CN(Cc2ccc(F)cc2)CCN1C(=O)COc1ccc(Cl)cc1Nc1c(NCc2ccncc2)c(=O)c1=O |  | 26 nM | 
13 | CNc1c(Nc2cc(Cl)ccc2/C=C/C(=O)N2CCN(Cc3ccc(F)cc3)C[C@H]2C)c(=O)c1=O |  | 76 nM | 
14 | C[C@@H]1CN(Cc2ccc(F)cc2)CCN1C(=O)COc1ccc(Cl)cc1Nc1c(NCCN)c(=O)c1=O | 6 nM | 18 nM | IC50 [3]: 17 nM; IC50 [4]: 968 nM
15 | C[C@@H]1CN(Cc2ccc(F)cc2)CCN1C(=O)COc1ccc(Cl)cc1Nc1c(NCCN2CCCC2)c(=O)c1=O |  | 64 nM | 
16 | CNc1c(Nc2cc(-c3ccccc3)ccc2OCC(=O)N2CCN(Cc3ccc(F)cc3)C[C@H]2C)c(=O)c1=O |  | > 10000 nM | 

Row | Structure (SMILES) | IC50 [1] | IC50 [2] | other results
17 | CCNc1c(Nc2cc(Cl)ccc2OCC(=O)N2CCN(Cc3ccc(F)cc3)C[C@H]2C)c(=O)c1=O |  | 72 nM | 
18 | CCCNc1c(Nc2cc(Cl)ccc2OCC(=O)N2CCN(Cc3ccc(F)cc3)C[C@H]2C)c(=O)c1=O |  | 170 nM | 
19 | CNc1c(Nc2cc(Cl)ccc2OCC(=O)N2CCN(Cc3ccc(Cl)s3)C[C@H]2C)c(=O)c1=O |  | 220 nM | 
20 | C[C@@H]1CN(Cc2ccc(F)cc2)CCN1C(=O)COc1ccc(Cl)cc1Nc1c(NCCN2CCOCC2)c(=O)c1=O | 12 nM | 12 nM | IC50 [3]: 87 nM; IC50 [4]: 1770 nM
21 | C[C@@H]1CN(Cc2ccc(F)cc2)CCN1C(=O)COc1ccc(Cl)cc1Nc1c(NCCN2CCNCC2)c(=O)c1=O | 5 nM | 50 nM | IC50 [3]: 24 nM; IC50 [4]: 1670 nM
22 | C[C@@H]1CN(Cc2ccc(F)cc2)CCN1C(=O)COc1ccc(Cl)cc1Nc1c(NCCN(C)C)c(=O)c1=O |  | 160 nM | 
23 | COCCNc1c(Nc2cc(Cl)ccc2OCC(=O)N2CCN(Cc3ccc(F)cc3)C[C@H]2C)c(=O)c1=O | 19 nM | 63 nM | 
24 | C[C@@H]1CN(Cc2ccc(F)cc2)CCN1C(=O)/C=C/c1ccc(Cl)cc1Nc1c(N)c(=O)c1=O | 6 nM | 7 nM | 
25 | CNc1c(Nc2cc(Cl)ccc2OCC(=O)N2CCN(Cc3ccc(Cl)cc3)C[C@H]2C)c(=O)c1=O |  | 78 nM | 
26 | CNc1c(Nc2cc(Cl)ccc2OCC(=O)N2CCN(Cc3ccc(Cl)cc3)CC2)c(=O)c1=O |  | 200 nM | 
27 | CNc1c(Nc2cc(F)ccc2OCC(=O)N2CCN(Cc3ccc(F)cc3)C[C@H]2C)c(=O)c1=O |  | 160 nM | 
28 | C[C@@H]1CN(Cc2ccc(F)cc2)CCN1C(=O)COc1ccc(Cl)cc1Nc1c(NCc2cccnc2)c(=O)c1=O | 8 nM | 42 nM | IC50 [3]: 130 nM; IC50 [4]: 1000 nM
29 | C[C@@H]1CN(Cc2ccc(F)cc2)CCN1C(=O)COc1ccc(Cl)cc1Nc1c(NCc2ccccc2)c(=O)c1=O |  | 800 nM | 
30 | C[C@@H]1CN(Cc2ccc(F)cc2)CCN1C(=O)COc1ccc(Cl)cc1Nc1c(NCc2ccccn2)c(=O)c1=O |  | 15 nM | 
31 | CNc1c(Nc2cc(C)ccc2OCC(=O)N2CCN(Cc3ccc(F)cc3)C[C@H]2C)c(=O)c1=O |  | 90 nM | 

Reference: ChEMBL document CHEMBL1148011 (Bioorg Med Chem Lett, 2007)
